From PubChem BioAssay
FGF22 binding: FGF22 (human) thermal shift binding; recombinant FGF22 thermal shift, SYPRO orange fluorescence; percent of sucrose octasulfate shift, DMSO zero; Q9HCT0; activity (Tm shift, normalised), % at 9.99 µM; 340,000 tested, 1.5% active;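 active = mean Tm shift, scaled 0 neutral to 100 positive control, at about 1.3% or above, every replicate too, limit read from the data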
Target sequence (Q9HCT0 whole entry, looked up): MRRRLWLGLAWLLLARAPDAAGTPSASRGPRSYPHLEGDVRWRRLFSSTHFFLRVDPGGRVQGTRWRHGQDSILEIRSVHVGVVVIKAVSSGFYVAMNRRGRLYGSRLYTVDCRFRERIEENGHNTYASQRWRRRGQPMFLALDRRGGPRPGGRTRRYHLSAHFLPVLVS
SIRT5 block: inhibitors of human sirtuin-5 desuccinylase. 330,000 tested, 1.1% active. AID 652115. Purified SirT5, succinyl-peptide AMC, trypsin-coupled fluorescence. inhibition, % at 15 µM; in the data active = inhibition above about 15%
Target sequence (Q9NXA8 whole entry, looked up): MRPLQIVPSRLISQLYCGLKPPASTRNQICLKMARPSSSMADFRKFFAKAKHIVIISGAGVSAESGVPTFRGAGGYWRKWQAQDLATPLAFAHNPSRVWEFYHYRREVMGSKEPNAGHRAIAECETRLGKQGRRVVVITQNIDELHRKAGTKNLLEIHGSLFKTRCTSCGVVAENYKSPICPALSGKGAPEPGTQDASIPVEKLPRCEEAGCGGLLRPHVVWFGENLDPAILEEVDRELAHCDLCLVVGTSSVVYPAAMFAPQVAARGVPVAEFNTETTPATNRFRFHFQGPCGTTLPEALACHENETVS
ERAP1 inh: inhibitors of human ERAP1 aminopeptidase. Q9NZ08. recombinant ERAP1, Leu-AMC fluorescence, 60 min. inhibition, % at 10.7 µM. 340,000 tested, 0.15% active. AID 652197;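 active = mean replicate inhibition of at least 30%, or all replicates individually reaching that 30% level; inactive = mean below 30% and not every replicate reaching it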;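 also: 0% = neutral control wells and 100% = L-leucinethiol positive control wells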
PGC1a acetyl inh: PGC1a acetylation modulation, inhibitor mode; U2OS PGC1a acetylation, AlphaScreen anti-acetyl-lysine; with virally co-expressed GCN5 acetyltransferase; inhibition, % at 15.6 µM; 350,000 tested, 0.17% active; AID 651687;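 active = every replicate shows inhibition of at least 40%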;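 also: 0% = neutral control wells and 100% = positive control wells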
FN deposit inh: fibronectin deposition inhibition; AH1F fibroblasts, Alexa488-fibronectin deposition fluorescence, overnight; 350,000 tested, 0.086% active; inhibition, % at 12.6 µM; AID 743247;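 active = mean inhibition across replicates of 30% or more, regardless of how many single replicates reach that level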;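 also: positive control wells lacked labelled fibronectin entirely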
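Material: AH1F fibroblasts assembling fluorescent fibronectin matrix; amount: 10000 AH1F cells/well; medium: DMEM, 2% serum; reagent: Alexa488-fibronectin, 24 nM final in well; dosing: single compound dose, delivered by pin transfer; incubation: 1 h adhesion, overnight exposure; detection: fluorescence after three HBSS washes, excitation 485 nm, emission 525 nm; measure: fibronectin deposition inhibition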
Active calls of the source: *. Hits are enriched below; roughly 2.2% of the tested compounds scored in any of these assays.

Screening O=C(Nc1ccc(Br)cc1)C1CCCN1S(=O)(=O)c1cccs1 (stereo not given) returned PGC1a acetyl inh 8.
COc1ccc(-c2cnc3c(c2)C(=O)N([C@@H](C)CO)C[C@@H](C)[C@@H](CN(C)Cc2ccc(C(=O)O)cc2)O3)cc1 was read as FGF22 binding 0, SIRT5 block 2, ERAP1 inh 2 and PGC1a acetyl inh 17.
For O=C(Cc1ccccc1)N[C@@H]1CC[C@H](CC(=O)N2CCOCC2)O[C@@H]1CO the results were FGF22 binding -1, SIRT5 block 8, ERAP1 inh 1, PGC1a acetyl inh 5 and FN deposit inh -19.
Screening C[C@@H]1CCCCO[C@@H](CN(C)Cc2ccc(Cl)c(Cl)c2)[C@@H](C)CN([C@H](C)CO)C(=O)c2cc(NS(=O)(=O)c3ccc(F)cc3)ccc2O1 returned FGF22 binding 0, SIRT5 block 2, ERAP1 inh 3, PGC1a acetyl inh -10 and FN deposit inh -10.
For C/C(=N/Nc1ccc(C(=O)O)cc1)c1ccc2c(c1)Nc1ccccc1S2 the results were FGF22 binding 0, SIRT5 block 24*, ERAP1 inh 2, PGC1a acetyl inh -6 and FN deposit inh 1.
Screening COc1ccc(CN(C)C[C@H]2OCCCC[C@@H](C)Oc3ccc(NC(=O)CCC(F)(F)F)cc3C(=O)N([C@@H](C)CO)C[C@H]2C)cc1 returned FGF22 binding 0, SIRT5 block -2, ERAP1 inh 4 and PGC1a acetyl inh 0.
`CCOc1ccccc1NC(=S)N(CCOC)C1CCN(C(C)=O)CC1` gave FGF22 binding 0, SIRT5 block -8, ERAP1 inh -3, PGC1a acetyl inh 3 and FN deposit inh -3.
`S=C(NCCCN1CCOCC1)Nc1cccc(-c2nnc3n2CCCCC3)c1` gave FGF22 binding 0, SIRT5 block 16*, ERAP1 inh 0 and FN deposit inh -6.
`COc1ccc(NC(=O)Nc2ccc3c(c2)C(=O)N([C@H](C)CO)C[C@@H](C)[C@@H](CN(C)Cc2ccc(C(F)(F)F)cc2)O3)cc1` gave FGF22 binding 0, SIRT5 block 21*, ERAP1 inh 2 and PGC1a acetyl inh -9.
`O=C(c1ccc(Br)cc1)c1sc(N2CCOCC2)nc1-c1ccccc1` gave FGF22 binding 0, SIRT5 block 0, ERAP1 inh 3 and FN deposit inh 0.
For CCO[C@H]1OC(C(=O)N2CCN(Cc3ccc4c(c3)OCO4)CC2)=C[C@@H](C)[C@@H]1CCCO the results were FGF22 binding 9.2*, SIRT5 block -16, ERAP1 inh -2, PGC1a acetyl inh -1 and FN deposit inh -6.
Screening COc1ccc(C[C@@H]2OC3(C=CC(=O)C=C3)O[C@H]2Cc2ccc(OC)cc2)cc1 returned PGC1a acetyl inh 90*.
`COc1ccc(CN2C[C@H](C)[C@@H](OC)CN(C)C(=O)c3ccc(NC(=O)c4nc5ccccc5s4)cc3OC[C@@H]2C)cc1` gave SIRT5 block 102*, ERAP1 inh 4, PGC1a acetyl inh -12 and FN deposit inh 9.
Cc1nn(CC(N)=O)c(=O)c2ccccc12 was read as PGC1a acetyl inh 4.
For CCc1nnc(NC(=O)CN2C(=O)NC3(CCCC3)C2=O)s1 the results were FGF22 binding 0, SIRT5 block -16, ERAP1 inh 39* and FN deposit inh -6.
`Cc1nc2sc(C(=O)OCC(=O)N3c4ccccc4CC3C)c(C)c2c(=O)[nH]1` (stereo not given) gave FGF22 binding 43*, SIRT5 block -3, ERAP1 inh -3, PGC1a acetyl inh 6 and FN deposit inh 2.
`CCOc1ccc2nc(NS(C)(=O)=O)sc2c1` gave PGC1a acetyl inh 6 and FN deposit inh -8.
For CCCCN1C(=O)C(CC(=O)NC2CC2)CC(C(=O)N(CC)CC)=C1C (stereo not given) the results were FGF22 binding 43*, ERAP1 inh -2, PGC1a acetyl inh -8 and FN deposit inh -4.
Screening COc1cccc2c1OCC/C2=N\NC(=O)C(C)Oc1ccc([N+](=O)[O-])cc1 (stereo not given) returned FGF22 binding 62*, SIRT5 block 2, ERAP1 inh -1 and FN deposit inh 14.
`CC(C)NC(=O)N(C)C[C@H]1Oc2cc(C#CC3CC3)ccc2S(=O)(=O)N([C@@H](C)CO)C[C@H]1C` gave FGF22 binding 0, SIRT5 block 1, ERAP1 inh -1 and PGC1a acetyl inh 9.
`COC(=O)[C@]12CCCCC=C1N(Cc1ccc(Cl)cc1Cl)C(=O)[C@H](CC(=O)NCc1cccc(C(F)(F)F)c1)C2` gave FGF22 binding 1.5*, SIRT5 block 20*, ERAP1 inh 0 and FN deposit inh 1.
O=C(NC1CCCC1)N1CC(=O)N2[C@H](CO)[C@@H](c3ccc(-c4cccc(F)c4)cc3)[C@H]2C1 was read as SIRT5 block -5, PGC1a acetyl inh 1 and FN deposit inh -7.
`COc1ccc(S(=O)(=O)Nc2ccc3c(c2)C(=O)N([C@H](C)CO)C[C@H](C)[C@H](CN(C)Cc2ccc4c(c2)OCO4)O3)cc1` gave FGF22 binding 0, SIRT5 block 16*, ERAP1 inh -1, PGC1a acetyl inh -3 and FN deposit inh 7.
`CCN(C(=O)COC(=O)c1ccccc1NC(=O)c1ccco1)C1CCS(=O)(=O)C1` (stereo not given) gave FGF22 binding 43*, SIRT5 block -1, ERAP1 inh 1, PGC1a acetyl inh 6 and FN deposit inh 2.
COc1cc(NS(=O)(=O)c2ccc(Nc3nc(-c4cccc([N+](=O)[O-])c4)cs3)cc2)nc(OC)n1 was read as FGF22 binding 0, SIRT5 block 19*, ERAP1 inh -2, PGC1a acetyl inh -12 and FN deposit inh -5.
`Cc1ccccc1CN1[C@@H](Cc2ccccc2)COCCS1(=O)=O` gave PGC1a acetyl inh -9 and FN deposit inh -14.
CC(C)N(C(=O)[C@H]1C[C@H](CC(=O)NCc2cccc(C(F)(F)F)c2)C(=O)N2CCc3c([nH]c4cc(CCC(=O)N(C)C)ccc34)[C@]12C)C(C)C was read as FGF22 binding -1, SIRT5 block 24*, ERAP1 inh 0, PGC1a acetyl inh -15 and FN deposit inh -4.
Screening CCCNC(=S)N1CCC(NC(=O)c2ccc(C)cc2)CC1 returned FGF22 binding 0, SIRT5 block 25*, ERAP1 inh 2, PGC1a acetyl inh 6 and FN deposit inh 6.
O=C1CCCC(O)=C1N=Nc1ccc2c(c1)OCO2 was read as FGF22 binding 0, SIRT5 block 10, ERAP1 inh 7, PGC1a acetyl inh inconclusive and FN deposit inh 3.
`COc1ccc(S(=O)(=O)Nc2ccc3c(c2)C(=O)N([C@H](C)CO)C[C@H](C)[C@@H](CN(C)Cc2ccncc2)OCCCC[C@H](C)O3)cc1` gave FGF22 binding 0, SIRT5 block -3, ERAP1 inh 0 and PGC1a acetyl inh -6.
